Laboratory results taken from ChEMBL document CHEMBL4334471, “Discovery of 1,8-disubstituted-[1,2,3]triazolo[4,5-c]quinoline derivatives as a new class of Hippo signaling pathway inhibitors” (Bioorg Med Chem Lett, 2019).

How the values were obtained:
Homo sapiens [1] = species: Homo sapiens; experiment: Inhibition of recombinant full length human Aurora A I31F mutant assessed as residual activity at 10 uM using LRRASLG as substrate incubated for 40 mins in presence of [gamma-33ATP] by scintillation counting based radiometry assay relative to control
[2] = tested on: Tyrosine-protein kinase receptor UFO (Homo sapiens), P30530 [Q764R]; experiment: Inhibition of recombinant human Axl Q764R mutant (473 to end residues) assessed as residual activity at 10 uM using KKSRGDYMTMQIG as substrate incubated for 40 mins in presence of [gamma-33ATP] by scintillation counting based radiometry assay relative to control
Tyrosine-protein kinase receptor UFO (Homo sapiens), P30530 [Q764R], sequence (P30530 whole entry Q764R): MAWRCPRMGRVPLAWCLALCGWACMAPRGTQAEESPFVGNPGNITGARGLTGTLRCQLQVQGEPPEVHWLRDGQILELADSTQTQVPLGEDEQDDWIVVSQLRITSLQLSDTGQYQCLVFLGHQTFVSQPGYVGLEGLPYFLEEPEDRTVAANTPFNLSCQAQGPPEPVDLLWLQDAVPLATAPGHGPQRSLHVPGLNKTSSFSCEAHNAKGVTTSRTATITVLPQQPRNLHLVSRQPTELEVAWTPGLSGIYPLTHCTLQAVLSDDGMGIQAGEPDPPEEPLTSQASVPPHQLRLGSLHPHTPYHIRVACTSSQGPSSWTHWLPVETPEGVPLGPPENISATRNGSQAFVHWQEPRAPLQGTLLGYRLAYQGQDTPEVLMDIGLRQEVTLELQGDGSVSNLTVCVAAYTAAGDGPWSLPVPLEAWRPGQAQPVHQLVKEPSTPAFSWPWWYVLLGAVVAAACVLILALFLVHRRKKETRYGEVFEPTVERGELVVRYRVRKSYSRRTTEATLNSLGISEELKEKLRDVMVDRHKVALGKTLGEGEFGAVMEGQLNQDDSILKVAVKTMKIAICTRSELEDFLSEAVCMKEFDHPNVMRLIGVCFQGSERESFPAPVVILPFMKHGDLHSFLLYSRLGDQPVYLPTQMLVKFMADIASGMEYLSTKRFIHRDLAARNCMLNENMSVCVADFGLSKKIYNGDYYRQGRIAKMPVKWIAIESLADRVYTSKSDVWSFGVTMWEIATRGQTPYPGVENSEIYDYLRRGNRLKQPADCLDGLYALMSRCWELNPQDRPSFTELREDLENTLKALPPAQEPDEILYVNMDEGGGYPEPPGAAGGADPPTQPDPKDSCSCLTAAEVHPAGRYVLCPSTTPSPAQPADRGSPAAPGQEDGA

[3] = biological target: CDK7/Cyclin H/MNAT1 (Homo sapiens) (UniProt P51946+P50613+P51948); experiment: Inhibition of recombinant full length human CDK7/cyclinH/MAT1 assessed as residual activity at 10 uM using peptide as substrate incubated for 40 mins in presence of [gamma-33ATP] by scintillation counting based radiometry assay relative to control; assay type: protein-complex assay
[4] = biological target: Cyclin-dependent kinase 13/Cyclin-K (Homo sapiens) (UniProt Q14004+O75909); experiment: Inhibition of recombinant full length human CDK13/cyclinK assessed as residual activity at 10 uM using RSRSRSRSRSRSR as substrate incubated for 40 mins in presence of [gamma-33ATP] by scintillation counting based radiometry assay relative to control; assay type: protein-complex assay
[5] = tested on: eIF-2-alpha kinase GCN2 (Homo sapiens), Q9P2K8 [E556G]; experiment: Inhibition of recombinant full length human GCN2 E556G mutant assessed as residual activity at 10 uM using RSRSRSRSRSRSR as substrate at 40 mins in presence of [gamma-33ATP] by scintillation counting based radiometry assay relative to control
[6] = biological target: Serine/threonine-protein kinase haspin (Homo sapiens) (UniProt Q8TF76); experiment: Inhibition of human Haspin (471 to end residues ) assessed as residual activity at 10 uM using RARTLSFAEPG as substrate after 40 mins by [gamma-33ATP] radiometric assay relative to control
Serine/threonine-protein kinase haspin (Homo sapiens), sequence (Q8TF76 whole entry, the tested form may be a part): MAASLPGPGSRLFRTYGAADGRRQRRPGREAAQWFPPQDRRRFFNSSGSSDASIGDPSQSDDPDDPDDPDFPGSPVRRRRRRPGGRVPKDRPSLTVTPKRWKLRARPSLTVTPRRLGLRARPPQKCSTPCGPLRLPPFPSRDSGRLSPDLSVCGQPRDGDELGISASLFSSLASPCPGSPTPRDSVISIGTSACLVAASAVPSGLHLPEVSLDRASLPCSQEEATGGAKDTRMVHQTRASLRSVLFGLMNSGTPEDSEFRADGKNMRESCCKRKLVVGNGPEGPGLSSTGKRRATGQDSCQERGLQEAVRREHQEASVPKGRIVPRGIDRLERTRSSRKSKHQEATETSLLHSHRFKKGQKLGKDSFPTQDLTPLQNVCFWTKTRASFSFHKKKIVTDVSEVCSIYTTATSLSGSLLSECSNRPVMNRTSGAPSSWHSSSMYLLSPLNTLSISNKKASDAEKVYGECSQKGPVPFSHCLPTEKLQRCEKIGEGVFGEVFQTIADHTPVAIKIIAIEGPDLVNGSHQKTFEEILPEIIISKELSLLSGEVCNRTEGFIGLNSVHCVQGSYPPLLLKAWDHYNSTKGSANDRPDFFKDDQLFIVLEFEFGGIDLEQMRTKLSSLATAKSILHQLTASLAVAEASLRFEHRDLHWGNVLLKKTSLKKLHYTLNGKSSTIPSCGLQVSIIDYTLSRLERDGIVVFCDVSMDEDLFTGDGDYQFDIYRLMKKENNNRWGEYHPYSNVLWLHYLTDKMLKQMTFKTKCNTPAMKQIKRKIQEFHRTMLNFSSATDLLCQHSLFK

[7] = biological target: Tyrosine-protein kinase HCK (Homo sapiens) (UniProt P08631); experiment: Inhibition of human HCK activated (230 to 497 residues) assessed as residual activity at 10 uM using GGMEDIYFEFMGGKKK as substrate after 40 mins by [gamma-33ATP] radiometric assay relative to control
[8] = biological target: Insulin receptor (Homo sapiens) (UniProt P06213); experiment: Inhibition of human IR (1005 to 1310 residues) assessed as residual activity at 10 uM using KKSRGDYMTMQIG as substrate after 40 mins by [gamma-33ATP] radiometric assay relative to control
[9] = biological target: Mitogen-activated protein kinase 10 (Homo sapiens) (UniProt P53779); experiment: Inhibition of human JNK3 assessed as residual activity at 10 uM using peptide as substrate after 40 mins by [gamma-33ATP] radiometric assay relative to control
Mitogen-activated protein kinase 10 (Homo sapiens), sequence (P53779 whole entry, the tested form may be a part): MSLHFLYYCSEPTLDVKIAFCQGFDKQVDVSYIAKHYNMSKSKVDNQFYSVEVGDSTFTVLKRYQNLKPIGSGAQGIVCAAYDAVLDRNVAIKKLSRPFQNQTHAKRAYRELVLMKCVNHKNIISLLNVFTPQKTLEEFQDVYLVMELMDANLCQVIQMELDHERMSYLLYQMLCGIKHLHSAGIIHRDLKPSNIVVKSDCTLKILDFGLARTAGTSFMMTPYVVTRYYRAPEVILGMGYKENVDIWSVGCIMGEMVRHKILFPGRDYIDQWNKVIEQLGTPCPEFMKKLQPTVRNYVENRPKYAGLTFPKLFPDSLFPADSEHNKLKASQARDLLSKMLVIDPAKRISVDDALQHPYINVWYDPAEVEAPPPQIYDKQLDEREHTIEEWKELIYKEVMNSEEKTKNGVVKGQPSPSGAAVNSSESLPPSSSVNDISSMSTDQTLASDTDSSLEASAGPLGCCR

[10] = biological target: Mitogen-activated protein kinase kinase kinase kinase 3 (Homo sapiens) (UniProt Q8IVH8); experiment: Inhibition of recombinant human MAP4K3 (1 to 291 residues) assessed as residual activity at 10 uM using RLGRDKYKTLRQI as substrate incubated for 40 mins in presence of [gamma-33ATP by scintillation counting based radiometry assay relative to control
[11] = biological target: Mitogen-activated protein kinase kinase kinase 2 (Homo sapiens) (UniProt Q9Y2U5); experiment: Inhibition of recombinant full length human MEKK2 assessed as residual activity at 10 uM using myelin basic protein as substrate incubated for 40 mins in presence of [gamma-33ATP by scintillation counting based radiometry assay relative to control
Mitogen-activated protein kinase kinase kinase 2 (Homo sapiens), sequence (Q9Y2U5 whole entry, the tested form may be a part): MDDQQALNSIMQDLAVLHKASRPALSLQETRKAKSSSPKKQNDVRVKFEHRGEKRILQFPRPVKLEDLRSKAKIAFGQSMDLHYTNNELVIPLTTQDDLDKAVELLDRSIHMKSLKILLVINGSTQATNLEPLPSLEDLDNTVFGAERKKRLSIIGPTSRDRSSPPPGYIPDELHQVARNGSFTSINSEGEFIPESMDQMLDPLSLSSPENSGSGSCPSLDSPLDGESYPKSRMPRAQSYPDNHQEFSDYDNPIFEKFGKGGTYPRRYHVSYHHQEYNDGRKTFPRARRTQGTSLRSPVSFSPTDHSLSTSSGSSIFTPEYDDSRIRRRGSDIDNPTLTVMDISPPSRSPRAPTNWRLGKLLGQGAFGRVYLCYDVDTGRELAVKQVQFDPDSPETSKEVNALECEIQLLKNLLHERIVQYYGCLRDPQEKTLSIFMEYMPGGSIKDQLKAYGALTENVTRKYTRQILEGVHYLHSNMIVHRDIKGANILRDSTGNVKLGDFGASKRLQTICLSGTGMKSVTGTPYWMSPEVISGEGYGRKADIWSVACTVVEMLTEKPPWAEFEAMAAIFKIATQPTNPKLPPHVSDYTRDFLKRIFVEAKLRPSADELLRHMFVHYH

Homo sapiens [12] = species: Homo sapiens; experiment: Inhibition of recombinant human MER H628Q/R794A mutant (557 to 882 residues) assessed as residual activity at 10 uM using KKLNRTLSFAEPG as substrate incubated for 40 mins in presence of [gamma-33ATP by scintillation counting based radiometry assay relative to control
[13] = biological target: Muscle, skeletal receptor tyrosine-protein kinase (Homo sapiens) (UniProt O15146); experiment: Inhibition of recombinant human MUSK (530 to end residues) assessed as residual activity at 10 uM using myelin basic protein as substrate measured after 40 mins in presence of [gamma33P]ATP by scintillation counting based radiometry assay relative to control
[14] = biological target: Serine/threonine-protein kinase PAK 5 (Homo sapiens) (UniProt Q9P286); experiment: Inhibition of recombinant human PAK5 (425 to end residues) assessed as residual activity at 10 uM using RRRLSFAEPG as substrate measured after 40 mins in presence of [gamma33P]ATP by scintillation counting based radiometry assay relative to control
[15] = biological target: Serine/threonine-protein kinase TBK1 (Homo sapiens) (UniProt Q9UHD2); experiment: Inhibition of recombinant full length human TBK1 assessed as residual activity at 10 uM using KRRRALS(p)VASLPGL as substrate incubated for 40 mins in presence of [gamma33P]ATP by scintillation counting based radiometry assay relative to control
[16] = biological target: High affinity nerve growth factor receptor (Homo sapiens) (UniProt P04629); experiment: Inhibition of recombinant human TRKA (440 to end residues) assessed as residual activity at 10 uM using KKKSPGEYVNIEF as substrate incubated for 40 mins in presence of [gamma33P]ATP by scintillation counting based radiometry assay relative to control
[17] = biological target: Testis-specific serine/threonine-protein kinase 4 (Homo sapiens) (UniProt Q6SA08); experiment: Inhibition of recombinant full-length human TSSK4 assessed as residual activity at 10 uM using KKLNRTLSFAEPG as substrate incubated for 40 mins in presence of [gamma33P]ATP by scintillation counting based radiometry assay relative to control
[18] = biological target: Serine/threonine-protein kinase ULK2 (Homo sapiens) (UniProt Q8IYT8); experiment: Inhibition of recombinant human ULK2 (1 to 306 residues) assessed as residual activity at 10 uM using casein as substrate incubated for 40 mins in presence of [gamma33P]ATP by scintillation counting based radiometry assay relative to control
Serine/threonine-protein kinase ULK2 (Homo sapiens), sequence (Q8IYT8 whole entry, the tested form may be a part): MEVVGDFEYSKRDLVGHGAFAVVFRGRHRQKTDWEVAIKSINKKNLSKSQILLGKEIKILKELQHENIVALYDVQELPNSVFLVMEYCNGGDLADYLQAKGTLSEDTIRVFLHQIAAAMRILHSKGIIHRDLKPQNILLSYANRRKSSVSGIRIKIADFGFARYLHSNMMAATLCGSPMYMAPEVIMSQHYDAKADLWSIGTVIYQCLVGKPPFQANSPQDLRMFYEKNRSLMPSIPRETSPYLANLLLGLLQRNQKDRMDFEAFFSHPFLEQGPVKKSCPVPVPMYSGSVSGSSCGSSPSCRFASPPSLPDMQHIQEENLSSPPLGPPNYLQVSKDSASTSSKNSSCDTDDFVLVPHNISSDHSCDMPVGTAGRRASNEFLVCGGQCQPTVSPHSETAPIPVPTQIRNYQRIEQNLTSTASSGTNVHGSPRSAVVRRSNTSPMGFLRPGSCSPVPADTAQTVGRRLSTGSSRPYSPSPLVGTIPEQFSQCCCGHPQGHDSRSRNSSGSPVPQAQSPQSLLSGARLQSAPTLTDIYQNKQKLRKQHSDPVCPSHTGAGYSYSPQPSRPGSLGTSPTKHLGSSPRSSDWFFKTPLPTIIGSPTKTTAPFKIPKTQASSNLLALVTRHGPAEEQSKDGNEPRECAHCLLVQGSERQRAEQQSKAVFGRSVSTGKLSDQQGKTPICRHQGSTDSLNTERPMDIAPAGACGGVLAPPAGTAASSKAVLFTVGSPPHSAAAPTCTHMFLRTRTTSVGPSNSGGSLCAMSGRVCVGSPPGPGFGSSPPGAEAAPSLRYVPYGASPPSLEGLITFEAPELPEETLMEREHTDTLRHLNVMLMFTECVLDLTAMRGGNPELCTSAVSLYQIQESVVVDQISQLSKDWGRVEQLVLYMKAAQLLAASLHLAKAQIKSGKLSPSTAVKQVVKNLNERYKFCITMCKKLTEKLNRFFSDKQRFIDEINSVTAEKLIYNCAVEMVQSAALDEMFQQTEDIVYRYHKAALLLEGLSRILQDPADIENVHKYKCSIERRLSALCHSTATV

[19] = biological target: Serine/threonine-protein kinase WNK4 (Homo sapiens) (UniProt Q96J92); experiment: Inhibition of recombinant human WNK4 (A31 to D461 residues) assessed as residual activity at 10 uM using myelin basic protein as substrate incubated for 40 mins in presence of [gamma33P]ATP by scintillation counting based radiometry assay relative to control
Serine/threonine-protein kinase WNK4 (Homo sapiens), sequence (Q96J92 whole entry, the tested form may be a part): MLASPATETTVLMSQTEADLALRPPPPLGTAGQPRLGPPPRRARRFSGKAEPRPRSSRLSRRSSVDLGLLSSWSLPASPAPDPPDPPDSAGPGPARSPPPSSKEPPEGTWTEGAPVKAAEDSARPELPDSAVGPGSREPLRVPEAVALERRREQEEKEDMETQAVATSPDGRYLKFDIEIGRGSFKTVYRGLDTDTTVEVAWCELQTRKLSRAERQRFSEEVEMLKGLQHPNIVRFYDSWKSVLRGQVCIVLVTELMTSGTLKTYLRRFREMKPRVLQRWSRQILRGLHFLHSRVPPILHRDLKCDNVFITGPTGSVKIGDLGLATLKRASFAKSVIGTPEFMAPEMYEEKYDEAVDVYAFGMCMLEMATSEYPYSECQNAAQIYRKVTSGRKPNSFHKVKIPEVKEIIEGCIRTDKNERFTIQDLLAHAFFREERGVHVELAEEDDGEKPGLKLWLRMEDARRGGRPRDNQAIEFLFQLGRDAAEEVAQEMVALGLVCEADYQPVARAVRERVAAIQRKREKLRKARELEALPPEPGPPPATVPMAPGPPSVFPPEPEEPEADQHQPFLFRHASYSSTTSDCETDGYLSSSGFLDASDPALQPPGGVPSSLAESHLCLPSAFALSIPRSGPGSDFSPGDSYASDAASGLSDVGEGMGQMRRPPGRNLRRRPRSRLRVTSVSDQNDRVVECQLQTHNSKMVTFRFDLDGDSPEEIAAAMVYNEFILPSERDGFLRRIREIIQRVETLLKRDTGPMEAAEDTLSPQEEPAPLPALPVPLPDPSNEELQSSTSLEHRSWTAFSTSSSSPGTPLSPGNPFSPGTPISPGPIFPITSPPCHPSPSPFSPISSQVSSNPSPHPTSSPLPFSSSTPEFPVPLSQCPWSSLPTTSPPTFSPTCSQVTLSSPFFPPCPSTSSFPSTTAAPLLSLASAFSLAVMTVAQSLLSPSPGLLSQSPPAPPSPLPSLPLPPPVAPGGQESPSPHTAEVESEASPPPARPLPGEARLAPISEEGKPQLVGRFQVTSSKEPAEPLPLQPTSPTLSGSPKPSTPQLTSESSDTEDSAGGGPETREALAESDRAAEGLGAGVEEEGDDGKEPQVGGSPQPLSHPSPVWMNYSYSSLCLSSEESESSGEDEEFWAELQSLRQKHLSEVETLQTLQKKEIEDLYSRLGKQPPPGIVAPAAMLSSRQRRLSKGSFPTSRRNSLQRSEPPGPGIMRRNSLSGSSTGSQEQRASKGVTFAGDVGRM

[20] = biological target: Death-associated protein kinase 3 (Homo sapiens) (UniProt O43293); experiment: Inhibition of recombinant human ZIPK (1 to 290 residues) assessed as residual activity at 10 uM using KKLNRTLSFAEPG substrate incubated for 40 mins in presence of [gamma33P]ATP by scintillation counting based radiometry assay relative to control
[21] = biological target: Serine/threonine-protein kinase 4 (Homo sapiens, UniProt Q13043); experiment: Inhibition of recombinant full-length human MST1 assessed as residual activity using KKSRGDYMTMQIG as substrate measured after 40 mins in presence of [gamma33P]ATP by scintillation counting based radiometry assay
Summary of the method: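 Outsourced kinase profiling of MST1 by a commercial service (Eurofins); activity reported as mean ± SEM of 2 replicates.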

Compound: C[C@@H](c1ccccc1)n1nnc2cnc3ccc(-c4cnc5[nH]ccc5c4)cc3c21
- Activity (Homo sapiens [1]): 69%
- Activity [2]: 64%
- Activity [3]: 80%
- Activity [4]: 84%
- Activity [5]: 93%
- Activity [6]: 51%
- Activity [7]: 21%
- Activity [8]: 64%
- Activity [9]: 47%
- Activity [10]: 73%
- Activity [11]: 107%
- Activity (Homo sapiens [12]): 56%
- Activity [13]: 74%
- Activity [14]: 90%
- Activity [15]: 85%
- Activity [16]: 5%
- Activity [17]: 77%
- Activity [18]: 98%
- Activity [19]: 96%
- Activity [20]: 69%
- IC50 [21]: > 10 µM
